The values below come from ChEMBL document CHEMBL3870325 (Bioorg Med Chem, 2017).

Assay [1] addresses T1, Epidermal growth factor receptor (Homo sapiens, UniProt P00533). The assay is described as follows: Inhibition of EGFR in human A549 cells assessed as suppression of EGFR phosphorylation at Tyr1173 residue measured after 24 hrs by Western blot analysis. Format: cell-based. In short, it runs like this: (§1)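 A549 cells treated 24 h across a dose range. Lysate protein (20-40 µg) run on 7.5%-15% SDS-PAGE and blotted to PVDF. Membranes blocked 2 h in TBST with 5% BSA. Primary antibody (p-EGFR Tyr1068, p-EGFR Tyr1173, total EGFR, acetyl-histone H3 Lys27) applied 8-12 h at 4°C. HRP secondary, chemiluminescent detection.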
On the technique in general: In western blotting, separated proteins are transferred to a membrane and probed.

In assay [2] the test system is BT-474. The assay is described as follows: Induction of apoptosis in human BT474 cells assessed as necrotic cells at 1 uM measured after 48 hrs by Annexin V-FITC/propidium iodide staining based flow cytometry (reference value: 0.06%). Format: functional.
Assay [3] deals with BT-474. The assay is described as follows: Induction of apoptosis in human BT474 cells assessed as viable cells at 1 uM measured after 48 hrs by Annexin V-FITC/propidium iodide staining based flow cytometry (reference value: 96.76%). Format: functional. As to conditions: BT-474, 48 h, read-out: Activity. A general note: In flow cytometry, cells or beads pass a laser one at a time.

The subject of assay [4] is BT-474. The assay is described as follows: Induction of apoptosis in human BT474 cells assessed as viable cells at 5 uM measured after 48 hrs by Annexin V-FITC/propidium iodide staining based flow cytometry (reference value: 96.76%). Type of assay: functional. As to conditions: BT-474, 48 h, read-out: Activity.
The subject of assay [5] is BT-474. The assay is described as follows: Induction of apoptosis in human BT474 cells assessed as early apoptotic cells at 5 uM measured after 48 hrs by Annexin V-FITC/propidium iodide staining based flow cytometry (reference value: 2.87%). Format: functional.
The subject of assay [6] is BT-474. The assay is described as follows: Induction of apoptosis in human BT474 cells measured after 48 hrs by Annexin V-FITC/propidium iodide staining based flow cytometry. Type of assay: functional, cell-based.
The subject of assay [7] is BT-474. The assay is described as follows: Induction of apoptosis in human BT474 cells assessed as early apoptotic cells at 1 uM measured after 48 hrs by Annexin V-FITC/propidium iodide staining based flow cytometry (reference value: 2.87%). Format: functional.
Assay [8] relates to BT-474. The assay is described as follows: Induction of apoptosis in human BT474 cells assessed as necrotic cells at 5 uM measured after 48 hrs by Annexin V-FITC/propidium iodide staining based flow cytometry (reference value: 0.06%). Format: functional.
Another assay addresses Histone deacetylase 1 (Homo sapiens, UniProt Q13547). The assay is described as follows: Inhibition of HDAC1 (unknown origin) using acetylated peptide substrate preincubated for 15 mins followed by substrate addition measured after 60 mins by fluorescence analysis.
In assay [9] the test system is BT-474. The assay is described as follows: Induction of apoptosis in human BT474 cells assessed as necrotic cells at 2.5 uM measured after 48 hrs by Annexin V-FITC/propidium iodide staining based flow cytometry (reference value: 0.06%). Type of assay: functional.
Assay [10] in a line: cells. As to conditions: Homo sapiens, SK-BR-3, 48 h.
For assay [11], the system named is BT-474. The assay is described as follows: Induction of apoptosis in human BT474 cells assessed as late apoptotic cells at 5 uM measured after 48 hrs by Annexin V-FITC/propidium iodide staining based flow cytometry (reference value: 0.32%). Format: functional.
Assay [12] has as its target T2, Receptor tyrosine-protein kinase erbB-2 (Homo sapiens, UniProt P04626). As to conditions: BT-474, 25 uM.
The target in assay [13] is T2, Receptor tyrosine-protein kinase erbB-2. The assay is described as follows: Inhibition of HER2 (unknown origin) assessed as remaining ATP level measured after 15 mins by luminescence analysis. In outline: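 Kinase run as a contracted HTRF assay. Compounds in 3-fold dilution in 2.5% DMSO/kinase buffer, mixed with kinase and substrate, preincubated 15 min at RT. ATP added to start, reaction 30 min at RT. Stopped with Streptavidin-XL665 plus europium-cryptate TK antibody (1:100). Excitation 320 nm, 665/615 nm emission ratio. IC50 from inhibition curves, results from 2 assays.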

The subject of another assay is A549. The assay is described as follows: Inhibition of HDAC in human A549 cells assessed as activation of H3 hyperacetylation measured after 24 hrs by Western blot analysis. Format: cell-based. In short, it runs like this: as §1
The nature of assay [14]: cells. To be noted: Homo sapiens, NCI-H1975, 48 h.
Assay [15] is described as follows: cells. Format: functional, cell-based. To be noted: Homo sapiens, A549, 48 h.
The target of assay [16] is T1, Epidermal growth factor receptor. The assay is described as follows: Inhibition of EGFR in human A549 cells assessed as suppression of EGFR phosphorylation at Tyr1068 residue measured after 24 hrs by Western blot analysis. Format: cell-based. In outline: as §1
Assay [17] shares this target. To be noted: A549, 0.5 uM.
Assay [18] in a line: cells. To be noted: Homo sapiens, BT-474, 48 h. Format: functional, cell-based.
Assay [19] deals with T1, Epidermal growth factor receptor. As to conditions: A549, 0.5 uM. This is another data set of the same source.
For assay [20], the system named is BT-474. The assay is described as follows: Induction of apoptosis in human BT474 cells assessed as late apoptotic cells at 1 uM measured after 48 hrs by Annexin V-FITC/propidium iodide staining based flow cytometry (reference value: 0.32%). Format: functional.
Assay [21] deals with BT-474. The assay is described as follows: Induction of apoptosis in human BT474 cells assessed as viable cells at 2.5 uM measured after 48 hrs by Annexin V-FITC/propidium iodide staining based flow cytometry (reference value: 96.76%). As to conditions: BT-474, 48 h, read-out: Activity. Type of assay: functional.
Assay [22] deals with BT-474. The assay is described as follows: Induction of apoptosis in human BT474 cells assessed as late apoptotic cells at 2.5 uM measured after 48 hrs by Annexin V-FITC/propidium iodide staining based flow cytometry (reference value: 0.32%). Type of assay: functional.
Assay [23] addresses T2, Receptor tyrosine-protein kinase erbB-2. To be noted: BT-474, 1 uM.
Assay [24] has as its target T1, Epidermal growth factor receptor.
The subject of assay [25] is BT-474. The assay is described as follows: Induction of apoptosis in human BT474 cells assessed as early apoptotic cells at 2.5 uM measured after 48 hrs by Annexin V-FITC/propidium iodide staining based flow cytometry (reference value: 2.87%). Type of assay: functional.
Assay [26] deals with T3, Protein deacetylase HDAC6 (Homo sapiens, UniProt Q9UBN7).
T3 sequence (Q9UBN7 whole entry): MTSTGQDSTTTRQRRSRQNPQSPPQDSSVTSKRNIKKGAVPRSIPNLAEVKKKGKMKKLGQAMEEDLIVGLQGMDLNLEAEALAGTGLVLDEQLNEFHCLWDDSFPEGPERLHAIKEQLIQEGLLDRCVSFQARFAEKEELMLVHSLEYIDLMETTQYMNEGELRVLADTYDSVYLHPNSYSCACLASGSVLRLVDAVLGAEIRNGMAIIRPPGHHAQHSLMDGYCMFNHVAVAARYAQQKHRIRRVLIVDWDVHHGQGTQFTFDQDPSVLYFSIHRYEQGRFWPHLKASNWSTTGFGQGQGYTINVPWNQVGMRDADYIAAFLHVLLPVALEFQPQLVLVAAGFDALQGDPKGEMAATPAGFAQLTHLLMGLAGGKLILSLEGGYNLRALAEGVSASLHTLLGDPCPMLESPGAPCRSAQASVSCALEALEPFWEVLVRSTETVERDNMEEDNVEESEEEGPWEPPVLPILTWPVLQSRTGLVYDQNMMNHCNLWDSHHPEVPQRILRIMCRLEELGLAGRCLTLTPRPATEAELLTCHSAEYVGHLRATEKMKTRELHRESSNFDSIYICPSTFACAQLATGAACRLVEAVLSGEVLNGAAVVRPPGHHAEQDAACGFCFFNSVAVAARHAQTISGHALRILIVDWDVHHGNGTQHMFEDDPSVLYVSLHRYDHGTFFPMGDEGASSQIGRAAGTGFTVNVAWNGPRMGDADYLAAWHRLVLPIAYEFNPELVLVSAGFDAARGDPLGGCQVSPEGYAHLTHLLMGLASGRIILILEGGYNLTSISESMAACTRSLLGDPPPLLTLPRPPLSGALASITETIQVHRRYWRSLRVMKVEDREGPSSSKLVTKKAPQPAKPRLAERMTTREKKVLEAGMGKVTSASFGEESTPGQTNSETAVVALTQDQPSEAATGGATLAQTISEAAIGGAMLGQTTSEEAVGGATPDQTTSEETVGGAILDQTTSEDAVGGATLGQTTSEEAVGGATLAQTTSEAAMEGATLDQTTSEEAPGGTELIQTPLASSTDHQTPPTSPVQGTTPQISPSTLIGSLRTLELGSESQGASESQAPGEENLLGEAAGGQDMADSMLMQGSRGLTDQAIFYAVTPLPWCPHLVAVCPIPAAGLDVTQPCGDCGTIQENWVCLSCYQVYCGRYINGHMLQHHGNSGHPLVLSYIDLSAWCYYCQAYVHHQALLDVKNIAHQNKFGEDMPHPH
The assay is described as follows: Inhibition of HDAC6 (unknown origin) using acetylated peptide substrate preincubated for 15 mins followed by substrate addition measured after 60 mins by fluorescence analysis.

Assay [27] in a line: cells. As to conditions: Homo sapiens, A-431, 48 h.
A short description of assay [28]: Inhibition of HDAC in human HeLa cell nuclear extract using COLOR DE LYS as substrate by fluorometric analysis. Format: cell-free.
Assay [29] has as its target T2, Receptor tyrosine-protein kinase erbB-2. The assay is described as follows: Inhibition of HER2 (unknown origin). In short, it runs like this: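 Homogeneous time-resolved fluorescence kinase assay. Compounds were 3-fold serially diluted in 2.5% DMSO/kinase buffer and preincubated with kinase and substrate for 15 min at RT. ATP started the reaction, which ran 30 min at RT and was stopped with Streptavidin-XL665 plus TK antibody europium cryptate. Read at 320 nm excitation, 665/615 nm emission ratio. IC50 from inhibition curves; two separate assays.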

The target of assay [30] is T1, Epidermal growth factor receptor. The assay is described as follows: Inhibition of EGFR (unknown origin). In outline:
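HTRF kinase assay. Compounds were serially diluted 3-fold in 2.5% DMSO/kinase buffer, then mixed with kinase and substrate and preincubated 15 min at RT. The reaction was started with ATP and run 30 min at RT. It was stopped with Streptavidin-XL665 and TK antibody europium cryptate. Read at ex 320 nm, em 665/615 nm ratio. IC50 from inhibition curves; 2 separate assays.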

T1 sequence (P00533 whole entry): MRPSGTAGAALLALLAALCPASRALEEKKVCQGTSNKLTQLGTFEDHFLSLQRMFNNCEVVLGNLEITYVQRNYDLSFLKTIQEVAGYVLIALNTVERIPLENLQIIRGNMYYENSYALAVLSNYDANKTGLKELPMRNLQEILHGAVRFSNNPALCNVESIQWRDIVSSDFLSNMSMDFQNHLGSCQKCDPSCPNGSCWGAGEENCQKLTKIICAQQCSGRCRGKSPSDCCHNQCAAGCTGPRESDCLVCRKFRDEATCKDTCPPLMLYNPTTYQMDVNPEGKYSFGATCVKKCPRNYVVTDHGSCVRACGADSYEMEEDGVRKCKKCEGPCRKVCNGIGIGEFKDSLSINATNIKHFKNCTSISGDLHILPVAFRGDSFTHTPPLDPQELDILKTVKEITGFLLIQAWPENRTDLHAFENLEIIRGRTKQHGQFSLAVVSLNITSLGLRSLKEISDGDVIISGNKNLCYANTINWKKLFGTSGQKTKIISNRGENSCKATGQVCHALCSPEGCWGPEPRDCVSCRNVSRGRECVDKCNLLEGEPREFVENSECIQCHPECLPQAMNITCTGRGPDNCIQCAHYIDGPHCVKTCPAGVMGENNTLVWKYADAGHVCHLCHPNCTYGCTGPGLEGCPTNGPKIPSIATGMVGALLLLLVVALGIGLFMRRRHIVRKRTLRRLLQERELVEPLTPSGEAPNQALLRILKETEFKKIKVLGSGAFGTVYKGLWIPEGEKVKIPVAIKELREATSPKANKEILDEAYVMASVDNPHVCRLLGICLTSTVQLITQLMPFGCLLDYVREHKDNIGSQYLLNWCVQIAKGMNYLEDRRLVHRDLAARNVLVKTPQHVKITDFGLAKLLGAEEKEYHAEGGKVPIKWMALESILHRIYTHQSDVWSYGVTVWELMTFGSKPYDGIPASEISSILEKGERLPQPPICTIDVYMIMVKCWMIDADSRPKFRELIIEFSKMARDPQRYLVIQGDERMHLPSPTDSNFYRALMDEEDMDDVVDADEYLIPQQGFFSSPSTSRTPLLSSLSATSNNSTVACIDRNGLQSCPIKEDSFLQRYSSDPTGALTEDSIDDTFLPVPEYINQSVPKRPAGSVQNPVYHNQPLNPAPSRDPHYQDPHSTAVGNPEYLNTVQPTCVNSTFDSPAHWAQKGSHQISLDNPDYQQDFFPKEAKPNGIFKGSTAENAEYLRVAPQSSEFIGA
T2 sequence (P04626 whole entry): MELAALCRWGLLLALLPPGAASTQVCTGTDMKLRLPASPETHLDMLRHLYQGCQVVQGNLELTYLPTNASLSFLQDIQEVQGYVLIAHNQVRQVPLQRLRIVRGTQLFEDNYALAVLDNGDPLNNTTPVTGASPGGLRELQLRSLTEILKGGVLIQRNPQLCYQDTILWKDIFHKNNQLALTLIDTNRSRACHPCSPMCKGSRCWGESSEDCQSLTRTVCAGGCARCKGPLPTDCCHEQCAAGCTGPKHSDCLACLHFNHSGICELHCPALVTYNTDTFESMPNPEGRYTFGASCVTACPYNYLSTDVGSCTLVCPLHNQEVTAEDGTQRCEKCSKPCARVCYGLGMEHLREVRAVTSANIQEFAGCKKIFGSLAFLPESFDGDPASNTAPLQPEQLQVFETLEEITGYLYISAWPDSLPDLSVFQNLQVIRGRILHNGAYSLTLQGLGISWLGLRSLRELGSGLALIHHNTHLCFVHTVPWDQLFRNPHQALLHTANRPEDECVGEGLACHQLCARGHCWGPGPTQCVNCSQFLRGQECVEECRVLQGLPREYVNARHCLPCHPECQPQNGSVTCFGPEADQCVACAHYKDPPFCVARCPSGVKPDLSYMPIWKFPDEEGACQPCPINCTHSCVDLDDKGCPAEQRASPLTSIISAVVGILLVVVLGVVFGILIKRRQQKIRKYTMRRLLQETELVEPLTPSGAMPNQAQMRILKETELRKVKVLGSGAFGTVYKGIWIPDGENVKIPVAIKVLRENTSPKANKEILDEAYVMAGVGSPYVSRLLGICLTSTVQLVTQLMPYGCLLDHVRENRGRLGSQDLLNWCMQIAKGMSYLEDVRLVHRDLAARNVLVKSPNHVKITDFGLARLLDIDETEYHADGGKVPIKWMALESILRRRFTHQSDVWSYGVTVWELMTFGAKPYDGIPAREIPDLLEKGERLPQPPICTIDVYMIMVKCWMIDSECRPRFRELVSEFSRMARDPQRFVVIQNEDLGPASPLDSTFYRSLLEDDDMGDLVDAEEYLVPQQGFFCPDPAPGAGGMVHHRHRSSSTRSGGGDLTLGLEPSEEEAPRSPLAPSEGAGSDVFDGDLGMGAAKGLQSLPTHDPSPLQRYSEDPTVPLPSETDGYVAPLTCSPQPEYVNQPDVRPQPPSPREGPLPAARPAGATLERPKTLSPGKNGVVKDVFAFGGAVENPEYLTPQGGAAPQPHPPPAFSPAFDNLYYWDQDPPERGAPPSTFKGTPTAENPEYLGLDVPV
Histone deacetylase 1, sequence (Q13547 whole entry): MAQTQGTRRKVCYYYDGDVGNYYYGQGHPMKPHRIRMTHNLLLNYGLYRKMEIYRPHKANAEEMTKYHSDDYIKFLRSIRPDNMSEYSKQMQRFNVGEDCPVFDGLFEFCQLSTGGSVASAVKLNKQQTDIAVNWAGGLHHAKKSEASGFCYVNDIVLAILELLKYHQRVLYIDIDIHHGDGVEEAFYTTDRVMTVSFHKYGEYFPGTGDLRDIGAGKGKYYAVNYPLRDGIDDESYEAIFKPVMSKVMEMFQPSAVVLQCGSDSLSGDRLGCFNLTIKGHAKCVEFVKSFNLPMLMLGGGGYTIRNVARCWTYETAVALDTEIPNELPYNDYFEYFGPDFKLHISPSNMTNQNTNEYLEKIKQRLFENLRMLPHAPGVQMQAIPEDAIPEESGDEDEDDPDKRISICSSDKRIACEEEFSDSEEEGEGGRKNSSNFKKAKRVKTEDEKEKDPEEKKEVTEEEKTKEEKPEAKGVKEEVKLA

For `O=C(CCCCCCn1cc(-c2ccc3ncnc(Nc4cccc(Cl)c4F)c3c2)nn1)NO`, the inhibition entry in assay [1] is “Dose-dependent effect”; in assay [12], 100%; in the assay with A549, “Dose-dependent effect”; in assay [16], “Dose-dependent effect”; in [17], 100%; in assay [19], 100%. Also, in assay [23], the inhibition was determined as 100%. The Activity was 0.34% in the assay with BT-474 [2]; 22.02% in the assay on BT-474 [5]; “Dose-dependent effect” in the assay with BT-474 [6]; 8.27% in the assay on BT-474 [7]; 1.36% in the assay on BT-474 [8]; 0.89% with BT-474 [9]. For the same compound, the Activity stood at 41.84% with BT-474 [11], 5.1% in the assay on BT-474 [20], 19.73% with BT-474 [22] and 14.83% in the assay with BT-474 [25]. Further, the viability at 1 µM with BT-474 [3] came to 86.3%. Further, the viability at 5 µM in the assay on BT-474 [4] was found to be 34.8%. Also, the IC50 on Histone deacetylase 1 was 0.72 nM; in the assay “cells [10]” it was 690 nM; in [13] it was 175 nM; in “cells [14]”, 8.05 µM; in “cells [15]” it was 630 nM; in the assay “cells [18]”, 3.88 µM. The IC50 in assay [24] turned out to be 0.12 nM; in [26], 3.2 nM; in “cells [27]” it was 490 nM. Besides, the viability at 2.5 µM with BT-474 [21] was 64.5%.
As to `C#Cc1cccc(Nc2ncnc3cc(OC)c(OCCCCCCC(=O)NO)cc23)c1` [CUDC-101], it took 4.2 nM to reach half-maximal inhibition in assay [28] (IC50).
Turning to `C[C@@H]1COC(Nc2ccc3ncnc(Nc4ccc(OCc5nccs5)c(Cl)c4)c3c2)=N1` [VARLITINIB], the IC50 in [29] turned out to be 2 nM; in assay [30], 7 nM.

In general, inhibition refers to how much of the control response was suppressed. The IC50 is the concentration needed to halve the response being measured.
